Measurements of several laboratories.
Lines come from different studies, so protocols differ. pIC50: −log10 of the molar value. Converted amounts (≈) assume the structure as drawn.

| Structure (SMILES) | target or system | assay | test system | setting | quantity | result |
| --- | --- | --- | --- | --- | --- | --- |
| CCCCCCC/C=C/C(=O)N1C(=O)/C(=C(/C)O)C(=O)C1CCCCN (stereo not drawn) | Burkholderia cepacia | microbial growth | ATCC25416 |  | MIC | > 200 µg/mL |
| NS(=O)(=O)c1cc(C(=O)O)c(NCc2ccco2)cc1Cl | human PBMC | cell migration |  | 10 µM | inhibition | 89% |
| C=C(CCC=C(C)C)[C@H]1CC[C@H]2[C@@H]3CC=C4C[C@@H](O)CC[C@]4(C)[C@H]3CC[C@]12C | Leishmania mexicana | parasite growth |  | 48 h, promastigote | pIC50 | < 3.58 |
| C/C(O)=C1\C(=O)C(CC(C)C)N(C(=O)CCCCCc2ccccc2)C1=O (stereo not drawn) | Burkholderia cepacia | microbial growth | ATCC25416 |  | MIC | > 200 µg/mL |
| CCC1(c2ccc(N)cc2)CCC(=O)NC1=O (stereo not drawn) | MCF-10A | cell growth or viability, CCK-8 |  | 48 h | pIC50 | < 4.30 |
| Cc1ccc(Cl)c(Nc2ccccc2C(=O)O)c1Cl | human PBMC | cell migration |  | 10 µM | inhibition | 100% |
| CC(C)CCC[C@@H](C)[C@H]1CC[C@H]2[C@@H]3CCC4=CC(=O)CC[C@]4(C)[C@H]3CC[C@]12C | Leishmania mexicana | parasite growth |  | 48 h, promastigote | pIC50 | 4.09 |
| C[C@]12CCC(=O)C(O)=C1CC[C@@H]1[C@@H]2CC[C@]2(C)C(=O)CC[C@@H]12 | CAL-27 | cell growth or viability |  | 72 h | pIC50 | < 4.70 |
| O=C(Oc1ccc(I)cc1)[c-]1cccc1.[Fe+2].c1cc[cH-]c1 | MCF-10A | cell growth or viability, MTT |  | 72 h | pIC50 | 5.15 |
| Cc1cc(C)c(-n2ccn(-c3c(C)cc(C)cc3C)c2=[Se])c(C)c1 | HCT-15 | cell growth or viability, MTT |  | 72 h | pIC50 | 4.97 |
| CCCCCCC/C=C/C(=O)N1C(=O)/C(=C(\O)CCCC)C(=O)C1CC(C)C (stereo not drawn) | Burkholderia cepacia | microbial growth | ATCC25416 |  | MIC | > 200 µg/mL |
| CN[C@@H]1[C@H](O)[C@H](NC)[C@H]2O[C@@]3(O)C(=O)C[C@@H](C)O[C@H]3O[C@@H]2[C@H]1O | Burkholderia cepacia | microbial growth, broth dilution | ATCC25416 |  | MIC | 50 µg/mL (≈ 150 µM) |
